Source: ChEMBL document CHEMBL5634203, “A Tiny Pocket Packs a Punch: Leveraging Pyridones for the Discovery of CNS-Penetrant Aza-indazole IRAK4 Inhibitors” (ACS Med Chem Lett, 2024)
Converted amounts (≈) assume the structure as drawn.

Columns and labels:
[1] = Plasma protein binding in human assessed as unbound fraction; type: ADME, cell-free
[2] = Intrinsic clearance in human hepatocytes; type: ADME, cell-based, Hepatocyte
In short: (§1)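 Intrinsic clearance measured in human liver microsomes and in human hepatocytes and reported as scaled values. Arithmetic mean of at least two experiments.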

[3] = Intrinsic clearance in human liver microsomes; type: ADME, Microsome; conditions: read-out: CLH; in short: as §1
[4] = Plasma protein binding in rat assessed as unbound fraction; type: ADME, cell-free
[5] = Kinetic solubility of compound in DMSO at pH 6.8 incubated for 24 hrs; type: physicochemical; conditions: read-out: Kinetic_solubility
In short: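 Kinetic solubility assay at pH 6.8. Arithmetic mean of at least two experiments.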

[6] = Lipophilicity, log D of the compound at pH 7.4; type: physicochemical; conditions: buffer
[7] = Clearance in Sprague-Dawley rat measured for 4 hrs by LC-MS/MS analysis; type: ADME; conditions: in vivo
In short: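 Male Sprague Dawley rats dosed by infusion. Clearance measured during the cassette Kpu,u procedure.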

[8] = Unbound brain-to-plasma concentration ratio in Sprague-Dawley rat brain at 1 mg/kg, iv by LC-MS/MS analysis; type: ADME, organism-based; conditions: read-out: K(p,uu,brain)
In short: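 Male Sprague Dawley rats dosed by infusion as a cassette. Total drug measured in brain (Cb) and plasma (Cp). Kpu,u calculated as (Cb×Fub)/(Cp×Fup), using the unbound fractions in brain and in plasma.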

Mus musculus [9] = assay: Anti-inflammatory activity in po dosed C57BL/6 mouse assessed reduction in LPS-induced IL-6 level in brain preincubated with compound for 60 mins followed by LPS-induction and measured after 90 mins by ELISA analysis; type: functional, organism-based; conditions: dose 10-100 mg/kg, time 150.0 min
In short: (§2)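 Mice dosed orally with vehicle (0 mpk) or 10, 30 or 100 mpk, 60 min before intraperitoneal LPS. Cytokine levels and free drug concentration in plasma and brain taken 90 min after LPS. Each dose group compared by one-way ANOVA with the vehicle group given i.p. LPS.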

Mus musculus [10] = assay: Anti-inflammatory activity in po dosed C57BL/6 mouse assessed reduction in LPS-induced IL-1beta level in brain preincubated with compound for 60 mins followed by LPS-induction and measured after 90 mins by ELISA analysis; type: functional, organism-based; conditions: dose 10-100 mg/kg, time 150.0 min; in short: as §2
Mus musculus [11] = assay: Anti-inflammatory activity in po dosed C57BL/6 mouse assessed reduction in LPS-induced IL-6 level in plasma preincubated with compound for 60 mins followed by LPS-induction and measured after 90 mins by ELISA analysis; type: functional, organism-based; conditions: dose 10-100 mg/kg, time 150.0 min; in short: as §2
Mus musculus [12] = assay: Anti-inflammatory activity in po dosed C57BL/6 mouse assessed reduction in LPS-induced TNFalpha level in brain preincubated with compound for 60 mins followed by LPS-induction and measured after 90 mins by ELISA analysis; type: functional, organism-based; conditions: dose 10-100 mg/kg, time 150.0 min; in short: as §2
Mus musculus [13] = assay: Anti-inflammatory activity in po dosed C57BL/6 mouse assessed reduction in LPS-induced IL-1beta level in plasma preincubated with compound for 60 mins followed by LPS-induction and measured after 90 mins by ELISA analysis; type: functional, organism-based; conditions: dose 10-100 mg/kg, time 150.0 min; in short: as §2
Mus musculus [14] = assay: Anti-inflammatory activity in po dosed C57BL/6 mouse assessed reduction in LPS-induced MCP-1 level in brain preincubated with compound for 60 mins followed by LPS-induction and measured after 90 mins by ELISA analysis; type: functional, organism-based; conditions: dose 10-100 mg/kg, time 150.0 min; in short: as §2
Mus musculus [15] = assay: Anti-inflammatory activity in po dosed C57BL/6 mouse assessed reduction in LPS-induced MCP-1 level in plasma preincubated with compound for 60 mins followed by LPS-induction and measured after 90 mins by ELISA analysis; type: functional, organism-based; conditions: dose 10-100 mg/kg, time 150.0 min; in short: as §2
Mus musculus [16] = assay: Anti-inflammatory activity in po dosed C57BL/6 mouse assessed reduction in LPS-induced KC-GRO level in brain preincubated with compound for 60 mins followed by LPS-induction and measured after 90 mins by ELISA analysis; type: functional, organism-based; conditions: dose 10-100 mg/kg, time 150.0 min; in short: as §2
Mus musculus [17] = assay: Anti-inflammatory activity in po dosed C57BL/6 mouse assessed reduction in LPS-induced TNFalpha level in plasma preincubated with compound for 60 mins followed by LPS-induction and measured after 90 mins by ELISA analysis; type: functional, organism-based; conditions: dose 10-100 mg/kg, time 150.0 min; in short: as §2
Mus musculus [18] = assay: Anti-inflammatory activity in po dosed C57BL/6 mouse assessed reduction in LPS-induced KC-GRO level in plasma preincubated with compound for 60 mins followed by LPS-induction and measured after 90 mins by ELISA analysis; type: functional, organism-based; conditions: dose 10-100 mg/kg, time 150.0 min; in short: as §2
Mus musculus [19] = assay: Anti-inflammatory activity in po dosed C57BL/6 mouse assessed increase in LPS-induced IL-10 level in plasma preincubated with compound for 60 mins followed by LPS-induction and measured after 90 mins by ELISA analysis; conditions: dose 10-100 mg/kg, time 150.0 min

Compound | fraction unbound [1] | CLH [2] | microsomal CLint [3] | fraction unbound [4] | solubility kinetic at 24 h [5] | logD [6] | clearance [7] | Kp uu [8] | Activity (Mus musculus [9]) | Activity (Mus musculus [10]) | Activity (Mus musculus [11]) | Activity (Mus musculus [12]) | Activity (Mus musculus [13]) | Activity (Mus musculus [14]) | Activity (Mus musculus [15]) | Activity (Mus musculus [16]) | Activity (Mus musculus [17]) | Activity (Mus musculus [18]) | Activity (Mus musculus [19])
CC(C)Oc1cc2nn(C34COC(C)(C3)C4)cc2cc1C(=O)Nc1cccn([C@H]2C[C@H]2F)c1=O | 0.0232 | 3.8 µL/min/mg | < 5.3 µL/min/mg | 0.047 | 56 µg/mL (≈ 120 µM) | 2.74 | – | – | – | – | – | – | – | – | – | – | – | – | –
CC(C)Oc1nc2nn(C34COC(C)(C3)C4)cc2cc1C(=O)Nc1cccn([C@H]2C[C@H]2F)c1=O | 0.0594 | 3 µL/min/mg | < 5.3 µL/min/mg | 0.0718 | 25 µg/mL (≈ 53.5 µM) | 2.54 | 43 mL/min/kg | 0.7 | – | – | – | – | – | – | – | – | – | – | –
CC(C)Oc1cc2nn(C34COC(C)(C3)C4)cc2cc1C(=O)Nc1cccn(C)c1=O | – | 3.43 µL/min/mg | 7.07 µL/min/mg | – | 58 µg/mL (≈ 137 µM) | 2.16 | 11.2 mL/min/kg | 1 | Dose-Dependent Effect | Dose-Dependent Effect | Dose-Dependent Effect | Dose-Dependent Effect | Dose-Dependent Effect | Dose-Dependent Effect | Dose-Dependent Effect | Dose-Dependent Effect | Dose-Dependent Effect | Dose-Dependent Effect | Dose-Dependent Effect
CC(C)Oc1nc2nn(C34COC(C)(C3)C4)cc2cc1C(=O)Nc1cccn([C@@H]2C[C@@H]2F)c1=O | 0.0127 | 3.3 µL/min/mg | < 5.3 µL/min/mg | 0.083 | 6.6 µg/mL (≈ 14.1 µM) | 2.61 | – | – | – | – | – | – | – | – | – | – | – | – | –
